Screens as filed in PubChem.
V-ATPase pHluor = alters yeast V-ATPase proton transport; response, % at 10 µM; actives 0.37% (n = 350,000); S. cerevisiae, pHLuorin cytosolic pH fluorescence; in the data active = response mostly above about 7.3%, no sharp cut-off; inactive = mostly below about 5.4%; also: actives read high
T cruzi inh = T. cruzi replication inhibition. T. cruzi beta-gal in NIH3T3, luminescence, 90 h. inhibition, % (test concentration not listed). actives 1.4% (n = 300,000). AID 1885;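 active = mean inhibition across valid replicates above about 55%, limit read from the data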;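 also: signal also drops with host cell toxicity which is not excluded here; higher percent means less beta-gal luminescence so fewer parasites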
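Material: NIH/3T3 host cells with β-galactosidase reporter T. cruzi; Input: 5,000 host fibroblasts per well; Medium: DMEM, 2% fetal bovine serum; Compound: 50 nL DMSO compound solution per well; Schedule: 3 h host attachment, then at least 90 h co-culture; Detection: luminescent β-galactosidase signal after 60 min lysis.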
CendR NRP1 mod = modulators of CendR peptide binding to human neuropilin-1. O14786. FAM-RPARPAR peptide binding to NRP-1, fluorescence polarization. inhibition, % at 25 µM. actives 0.85% (n = 360,000);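 active = inhibition or corrected inhibition above about 18%, plus a signal ratio from 0.5 to 1.5, limit read from the data, passing the limit was not always enough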
Target sequence (O14786 whole entry, looked up): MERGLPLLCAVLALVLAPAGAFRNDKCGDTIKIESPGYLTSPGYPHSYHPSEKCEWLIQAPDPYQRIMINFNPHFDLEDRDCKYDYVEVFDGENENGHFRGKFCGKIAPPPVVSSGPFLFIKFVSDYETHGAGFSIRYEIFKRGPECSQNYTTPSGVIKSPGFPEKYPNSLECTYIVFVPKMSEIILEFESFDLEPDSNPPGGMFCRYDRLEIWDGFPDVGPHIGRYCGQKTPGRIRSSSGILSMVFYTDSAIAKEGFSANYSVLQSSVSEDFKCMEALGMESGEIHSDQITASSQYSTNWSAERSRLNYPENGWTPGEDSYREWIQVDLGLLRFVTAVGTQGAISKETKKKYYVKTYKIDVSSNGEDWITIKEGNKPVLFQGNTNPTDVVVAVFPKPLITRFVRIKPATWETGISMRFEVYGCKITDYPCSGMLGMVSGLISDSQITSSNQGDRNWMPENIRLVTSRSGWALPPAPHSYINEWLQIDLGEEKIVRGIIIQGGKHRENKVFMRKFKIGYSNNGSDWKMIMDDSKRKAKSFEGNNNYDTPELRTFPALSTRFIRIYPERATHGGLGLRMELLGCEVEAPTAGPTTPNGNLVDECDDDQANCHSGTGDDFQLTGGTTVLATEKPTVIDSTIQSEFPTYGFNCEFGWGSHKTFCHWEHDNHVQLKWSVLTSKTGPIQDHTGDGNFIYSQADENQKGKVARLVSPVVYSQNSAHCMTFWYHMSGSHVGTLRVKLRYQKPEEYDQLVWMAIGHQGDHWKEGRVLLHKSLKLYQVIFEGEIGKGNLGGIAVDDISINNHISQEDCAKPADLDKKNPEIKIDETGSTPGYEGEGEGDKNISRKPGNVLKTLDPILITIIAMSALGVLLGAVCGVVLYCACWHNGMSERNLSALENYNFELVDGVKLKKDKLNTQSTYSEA
HIF activator = HIF pathway transcriptional activation; U2OS HRE-luciferase reporter, luminescence; normalized: DMSO 0%, desferrioxamine 100%; activation, % at 7.5 µM (by protocol); actives 0.32% (n = 300,000);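 active = mean activation of at least 10% of the iron chelator positive control signal, with at least half of replicates also reaching 10%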
AI-2 QS mod = modulates the Vibrio harveyi AI-2 quorum sensing system; Vibrio harveyi JMH597 AI-2 luminescence/OD600 ratio, 9 h; stronger effect = lower value; strain lacks LuxN and CqsS sensors; 0 = neutral-control median; activity change, % at 7.5 µM; actives 0.4% (n = 300,000); AID 2094; in the data active = activity change below about -75%, passing the limit was not always enough;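 also: luminescence divided by OD600 gain over 9 h not by final OD600 alone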
Yeast superoxide = lowers age-related superoxide in aged yeast cells. S. cerevisiae aged cells, superoxide DHE fluorescence; stronger effect = lower value. superoxide response (% of plate mean), % at 10 µM. actives 0.18% (n = 330,000). AID 2690;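 active = superoxide response under a set limit, about three screen SD below normal, cut at about 65% in these data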;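 also: yeast aged for seven days with compound at 30 °C before DHE staining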
Hits are given with their value. Rows were chosen to be rich in hits. Some 3% of all compounds tested hit in one or more screens of this group.

CCOC(=O)c1c(NC(=O)C[n+]2ccc(Cc3ccccc3)cc2)sc(C)c1C was read as V-ATPase pHluor inactive, T cruzi inh 59, CendR NRP1 mod inactive, HIF activator inactive, AI-2 QS mod inactive and Yeast superoxide inactive.
`Cc1[nH]c2ccc(F)cc2c1CCN(Cc1cccnc1)C(=S)NC(C)(C)C` gave V-ATPase pHluor inactive, T cruzi inh 64.9, CendR NRP1 mod inactive, HIF activator inactive, AI-2 QS mod inactive and Yeast superoxide inactive.
Screening CCOC(=O)c1cc([N+](=O)[O-])c([N+](=O)[O-])cc1NC(C)=O returned V-ATPase pHluor 14.6, T cruzi inh inactive, CendR NRP1 mod inactive, HIF activator inactive, AI-2 QS mod inactive and Yeast superoxide inactive.
Screening O=C(CCN1CCN(Cc2ccccc2)CC1)Nc1cccc(Cl)c1 returned V-ATPase pHluor inactive, T cruzi inh 55, CendR NRP1 mod inactive, HIF activator inactive, AI-2 QS mod inactive and Yeast superoxide inactive.
`COc1cc(-c2cc(C(=O)Nc3ccc(S(=O)(=O)NCc4ccco4)cc3)c3ccccc3n2)cc(OC)c1OC` gave V-ATPase pHluor inactive, T cruzi inh 56, CendR NRP1 mod inactive, HIF activator inactive, AI-2 QS mod inactive and Yeast superoxide inactive.
For C/C(=N\NC(=O)c1nnn(-c2nonc2N)c1-c1ccccc1)c1ccccc1O the results were V-ATPase pHluor inactive, T cruzi inh 61, CendR NRP1 mod inactive, HIF activator 33, AI-2 QS mod inactive and Yeast superoxide inactive.
`CC(C(=O)N1CCc2ccccc21)N1CCN(Cc2ccccc2)CC1` (centres undefined) gave V-ATPase pHluor inactive, T cruzi inh 56, CendR NRP1 mod inactive, HIF activator inactive, AI-2 QS mod inactive and Yeast superoxide inactive.
`C/C(=C(\C#N)C(=O)NCCN1CCOCC1)N(C)C` gave V-ATPase pHluor inactive, T cruzi inh inactive, CendR NRP1 mod inactive, AI-2 QS mod inactive and Yeast superoxide inactive.
For c1ccc(C2CC(c3ccccc3)n3c(nc4ccccc43)N2)cc1 (centres undefined) the results were V-ATPase pHluor inactive, T cruzi inh inactive, CendR NRP1 mod 24, HIF activator inactive, AI-2 QS mod inactive and Yeast superoxide inactive.
`Cc1ccc(Sc2cc(C(=O)NCCCN(C)C)c3ccccc3n2)cc1` gave V-ATPase pHluor inactive, T cruzi inh 56, CendR NRP1 mod inactive, HIF activator inactive, AI-2 QS mod inactive and Yeast superoxide inactive.
Screening Cc1cc(C)c(S(=O)(=O)/N=C2\C=C(NS(=O)(=O)c3ccccc3)C(=O)c3ccccc32)c(C)c1 returned V-ATPase pHluor inactive, T cruzi inh inactive, CendR NRP1 mod 28, HIF activator inactive, AI-2 QS mod inactive and Yeast superoxide inactive.
For Cc1ccc(C(=O)NCC(=O)Nc2ccccc2C)o1 the results were V-ATPase pHluor inactive and CendR NRP1 mod 23.
`Cc1onc(-c2cccc(Cl)c2Cl)c1C(=O)O/N=C(\N)c1ccc([N+](=O)[O-])o1` gave V-ATPase pHluor inactive, T cruzi inh 78, CendR NRP1 mod inactive, HIF activator inactive, AI-2 QS mod inactive and Yeast superoxide inactive.
For Cc1cc(C(=O)N2CCc3c([nH]c4ccccc34)C2c2cccc(Cl)c2)nn1C (centres undefined) the results were V-ATPase pHluor inactive, T cruzi inh 56, CendR NRP1 mod inactive, HIF activator inactive, AI-2 QS mod inactive and Yeast superoxide inactive.
Screening CCOc1c2ccc(C(=O)NCc3ccc(OC(F)(F)F)cc3)cc2nn1CC returned V-ATPase pHluor inactive, T cruzi inh inactive, CendR NRP1 mod inactive, HIF activator inactive, AI-2 QS mod inactive and Yeast superoxide inactive.
`Oc1ccc(-c2nnc(SCc3ccccc3)o2)cc1` gave V-ATPase pHluor inactive, T cruzi inh inactive, CendR NRP1 mod inactive, HIF activator inactive and Yeast superoxide inactive.
For O=C(Nc1cn(-c2ccccc2)nc1-c1ccc(F)cc1)c1ccccc1 the results were V-ATPase pHluor inactive, T cruzi inh inactive, CendR NRP1 mod inactive, HIF activator inactive, AI-2 QS mod inactive and Yeast superoxide inactive.
O=S(=O)(NCC(c1cccnc1)N1CCN(Cc2ccccc2)CC1)c1cc(F)ccc1F (centres undefined) was read as V-ATPase pHluor inactive, T cruzi inh 59, CendR NRP1 mod inactive, HIF activator inactive, AI-2 QS mod inactive and Yeast superoxide inactive.
COc1ccc(/C=N\N=C2/SC(CC(=O)O)C(=O)N2c2ccc(O)cc2)cc1 (centres undefined) was read as V-ATPase pHluor inactive, T cruzi inh inactive, CendR NRP1 mod inactive, HIF activator inactive, AI-2 QS mod inactive and Yeast superoxide inactive.
